Source: the M2OR odorant receptor database

What follows are compounds tested against T1, OR2T29 (Homo sapiens) (UniProt Q8NH02). Conditions: stereoisomer not certain.
T1 sequence (whole entry): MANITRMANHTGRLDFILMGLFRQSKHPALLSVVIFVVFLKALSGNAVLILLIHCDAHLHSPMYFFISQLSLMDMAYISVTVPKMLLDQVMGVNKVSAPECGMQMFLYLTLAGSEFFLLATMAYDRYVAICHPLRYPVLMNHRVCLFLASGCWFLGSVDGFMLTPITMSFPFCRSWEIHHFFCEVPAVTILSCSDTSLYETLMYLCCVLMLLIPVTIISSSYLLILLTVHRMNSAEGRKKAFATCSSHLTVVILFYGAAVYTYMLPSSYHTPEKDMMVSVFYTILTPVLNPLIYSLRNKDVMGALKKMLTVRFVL
Procedure, shortened: (§1)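 Each entry records the cell line, G-protein, co-transfected protein and tags used. Methods varied with the source, often transient luciferase assays in mammalian cell lines. A receptor–molecule pair is called responsive (active) if the original authors judged its signal statistically different from baseline and non-responsive (inactive) otherwise.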

SMILES | odorant receptor agonist call
CC1CCCCCCCCCCCCC(=O)C1 (stereo unspecified) | inactive
CC(CO)CS (stereo unspecified) | inactive
CCCCCC(S)C(C)CO (stereo unspecified) | inactive

The compounds below were run against T2, OR2T3 (Homo sapiens) (UniProt Q8NH03). Conditions: stereoisomer not certain.
T2 sequence (whole entry): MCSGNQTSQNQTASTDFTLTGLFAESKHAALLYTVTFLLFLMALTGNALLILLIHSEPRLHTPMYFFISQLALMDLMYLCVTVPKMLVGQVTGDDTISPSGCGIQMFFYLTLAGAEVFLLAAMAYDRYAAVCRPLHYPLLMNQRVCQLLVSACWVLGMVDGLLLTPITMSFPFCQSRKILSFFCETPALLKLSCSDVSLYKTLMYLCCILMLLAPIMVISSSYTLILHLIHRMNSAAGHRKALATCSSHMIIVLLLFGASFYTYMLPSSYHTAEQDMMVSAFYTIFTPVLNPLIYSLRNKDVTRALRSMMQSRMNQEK
Procedure, shortened: as §1

SMILES | odorant receptor agonist call
CC1CCCCCCCCCCCCC(=O)C1 (stereo unspecified) | inactive
CC(CO)CS (stereo unspecified) | inactive
CCCCCC(S)C(C)CO (stereo unspecified) | inactive
